Paper PMC6704442 (ACS Omega, 2019)
Several values for one entry are separate records, joined by “and”; a condition that tells them apart may be missing. Equal entries are not always repeated.

Columns and labels:
[1] = target: human serum albumin (HSA) (Homo sapiens, UniProt P02768); experiment: HSA binding by steady-state fluorescence quenching; details: 300 K, ±2σ
Summary of the method: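 Human serum albumin (5 μM, 3 mL, freshly prepared in buffer) was titrated with successive additions of test compound stock at 300 K. Excitation was 283 nm and emission was read at 372 nm, with slits of 1 and 5 nm. Fluorescence was inner-filter corrected. KSV came from the Stern–Volmer equation; Ka and n came from log[(F0−F)/F] versus log[Q]. Performed in triplicate.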

H1 histone = H1 histone binding by steady-state fluorescence quenching; details: 300 K, ±2σ
[2] = literature value for comparison; cited from earlier work
[3] = 40 mg kg^–1; cited from earlier work

Chain of human serum albumin (HSA) (P02768 25-609): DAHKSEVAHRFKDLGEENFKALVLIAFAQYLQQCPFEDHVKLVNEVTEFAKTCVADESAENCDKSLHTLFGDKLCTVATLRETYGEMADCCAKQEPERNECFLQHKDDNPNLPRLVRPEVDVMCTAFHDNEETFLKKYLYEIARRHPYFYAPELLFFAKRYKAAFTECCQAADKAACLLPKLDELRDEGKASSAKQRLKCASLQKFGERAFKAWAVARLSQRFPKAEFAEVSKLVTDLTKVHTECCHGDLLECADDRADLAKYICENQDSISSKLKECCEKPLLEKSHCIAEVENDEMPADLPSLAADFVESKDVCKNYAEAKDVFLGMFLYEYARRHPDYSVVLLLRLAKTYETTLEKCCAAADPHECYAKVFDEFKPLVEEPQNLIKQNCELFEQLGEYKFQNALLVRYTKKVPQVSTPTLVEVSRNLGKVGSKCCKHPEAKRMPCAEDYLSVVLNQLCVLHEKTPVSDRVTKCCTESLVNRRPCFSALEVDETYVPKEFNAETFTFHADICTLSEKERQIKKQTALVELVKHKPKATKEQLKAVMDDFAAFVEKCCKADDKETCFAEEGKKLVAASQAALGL

SMILES	KSV × 10^–3 (Stern-Volmer constant), HSA [1]	n (number of binding sites), HSA [1]	KSV × 10^–3 (Stern-Volmer constant), H1 (H1 histone)	n (number of binding sites), H1 (H1 histone)	AUCtotal [2] [μg h L^–1]	CLapp [2] [L h^–1]	Vd [2] [L]	t1/2e [2] [h]	tmax [3] [h]
Cc1ccc(C(C)C)cc1.[Cl][Ru]([Cl])[PH]12CN3CN(CN(C3)C1)C2 [RAPTA-C]	7.06 ± 1.37 × 10^–3	0.87 ± 0.04	1.85 ± 0.21 × 10^–3	1.06 ± 0.03	891	0.009	0.153	11.47	
[Cl][Ru]([Cl])([Cl])[Cl].[Na+].c1ccc2[nH]ncc2c1.c1ccc2[nH]ncc2c1 [KP-1339/IT139, sodium trans-[tetrachloridobis(1H-indazole)ruthenate(III)]]									2.5
N.N.[Cl][Pt][Cl] [cisplatin]	0.58 ± 0.14 × 10^–3	1.18 ± 0.21	2.28 ± 0.59 × 10^–3	0.48 and 0.48 ± 0.14					
